From ChEMBL document CHEMBL4513216, “Probing the Open Global Health Chemical Diversity Library for Multistage-Active Starting Points for Next-Generation Antimalarials” (ACS Infect Dis, 2020)

Test: Toxicity liver stage against HepG2, at 10uM
Assay type: cell-based
Set-up: test concentration 10 uM, cell line HepG2-A16-CD81EGFP
Conditions: human, HepG2-A16-CD81EGFP cells; read-out: INHIBITION
Summary of the method: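 Uninfected HepG2-A16-CD81EGFP cells, 3 × 10^3 per well, 1536-well, plated on prespotted compound at 10 μM final, parasite-free screening media added to match infected plates; puromycin 10 μM positive, DMSO 0.5% negative; run in parallel with 48 h PbLuc assay at 37 °C, 5% CO2; viability by CellTiter-Glo luminescence, normalized to controls.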

Row | SMILES | cytotoxicity at 10 µM
1 | CN(Cc1ccccc1)CC1CC2(CO1)CN(c1nncs1)C2 (centres undefined) | 13.7%
2 | c1ccc(NCc2cn3c(n2)CN(Cc2nccs2)CC3)nc1 | 10.4%
3 | C=Cn1cc(CN2CCN(CC3(c4ccccc4)CC3)CC2)c(C)n1 | 1.78%
4 | CN(CC(C)(CO)CO)C(=O)Nc1cc(Cl)cc(Cl)c1 | 0.0988%
5 | CN1CCC(NC(=O)c2cc(F)cc(Cl)c2O)C1=O (centres undefined) | 3.09%
6 | O=C(NCc1nncn1C1CC1)C1(c2ccc(F)cc2)CCOCC1 | -10.4%
7 | N#Cc1c(Cl)nsc1NCc1ccc(N2CCCC(C(N)=O)C2)cc1 (centres undefined) | -9.65%
8 | COc1c(CNCc2ccccc2-n2ccnc2)c(C)nn1C | 18.7%
9 | Cc1cccc(NC(=O)CN(C)C(=O)c2ccc(OC(C)C)nc2)n1 | -8.99%
10 | CC(C)Oc1ncc(C(=O)N2CCC(N(C)C)CC2)cc1Cl | -4.09%
11 | COc1ccc(CNC(=O)NCC(=O)NC2CC2)c(C(F)(F)F)c1 | 6.41%
12 | CN(CC(=O)N1CCCC1c1ccccn1)Cc1ccccc1 (centres undefined) | -0.51%
13 | CCc1cc(CNC(=O)Nc2cc(F)ccc2N2CCCCC2)on1 | -18.9%
14 | O=C(CN1CCSC2(CCCCC2)C1)NCC(F)(F)F | -6.4%
15 | Cc1cccc(-c2nnc(C(C)N3CCn4c(C)nnc4C3)o2)c1 (centres undefined) | 0.131%
16 | Cc1csc(C(C#N)C(=O)NCc2cccnc2)n1 (centres undefined) | 9.6%
17 | COCCNC(=O)CSc1nnc(OC(C)C)s1 | -5.7%
18 | COCCN1CCC2(CC1)CC(c1cccnc1)C(=O)N2C (centres undefined) | 7.26%
19 | Cc1cc(C(=O)NCC2OCCc3cn(CC4CC4)nc32)c(C)[nH]1 (centres undefined) | 3.42%
20 | COC(=O)CNc1ccc(-c2nc(Cc3ccc(OC)cc3)no2)cn1 | 1.06%
21 | Cc1nccc(N[C@H]2CN(CCC(=O)NC3CCCC3)C[C@@H]2C2CC2)n1 | -4.57%
22 | CCn1c(N)nc2cc(C(=O)N3Cc4ccccc4C3)cnc21 | -8.51%

Row | SMILES | cytotoxicity at 10 µM
23 | COCc1c(C(=O)N2CCCC(C(=O)c3nccn3C)C2)noc1C (centres undefined) | 15.8%
24 | CC(C)=CCN1CCN(Cc2cc(C)n[nH]2)CC1CCO (centres undefined) | 1.96%
25 | COCCN(Cc1c(C)nn(C)c1C)C(=O)C1COc2ccccc2C1 (centres undefined) | -3.87%
26 | Cc1cc2[nH]c(=O)oc2cc1S(=O)(=O)N1C[C@@H](N(C)C)[C@H](C(C)C)C1 | 0.234%
27 | CC(C)N(CCO)C(=O)C1CCC(=O)N(CCc2ccc(Cl)cc2)C1 (centres undefined) | -8.27%
28 | CC(C)(C)c1csc(CNC(=O)C2NCCc3[nH]cnc32)n1 (centres undefined) | -2.65%
29 | CN(CCCc1nccn1C)c1nccc(N2CCC(O)C2)n1 (centres undefined) | 10.2%
30 | CCN1CC(CN(C)Cc2nc(-c3ccc(F)cc3F)oc2C)CC1=O (centres undefined) | -6.64%
31 | CN(Cc1cc2cc(F)ccc2[nH]1)C(=O)C1CC(=O)N(C2CCCC2)C1 (centres undefined) | -3.26%
32 | CSCCCN1C[C@H](NC(=O)c2cc(C3CC3)on2)[C@@H](C2CC2)C1 | 2.72%
33 | COc1ccc([C@@H]2CN(C(=O)CCc3cc(Cl)no3)C[C@H]2N(C)C)cc1 | 6.1%
34 | CC(=O)Nc1ncc(S(=O)(=O)N2CCN(C3CCCCC3)CC2)s1 | -4.5%
35 | CC(C)c1nc(CN(C)C(=O)CNS(=O)(=O)c2cccs2)cs1 | -6.46%
36 | O=C(CN1CCCCCC1)NCc1cccnc1Oc1ccccc1 | -11.1%
37 | Cc1ccc(OCc2occc2C(=O)N2CC[C@H](CO)[C@@H](O)C2)cc1 | 14.3%
38 | Cc1ccc(C)n1C(C)C(=O)N1CCCN(Cc2cscn2)CC1 (centres undefined) | -8.36%
39 | CCc1ccc(CN2C[C@H](OCC(=O)N(C)C)[C@H]3COC[C@H]32)o1 | 2.46%
40 | Cc1ccc(CN2CCc3c(CN4CCCC4)n[nH]c3C2)s1 | 4.41%
41 | CN(C)C(=O)C1CCN(C2CCN(CC3CCC3)CC2)CC1 | 2.82%
42 | c1csc(CN2C[C@H](OCC3CCOCC3)[C@H]3COC[C@H]32)n1 | -3.76%
43 | Cc1noc(C)c1CN1CC[C@H]2O[C@@H](C(=O)N3CCCC3)CC[C@H]21 | 3.35%
44 | COCCNc1nc(C)nc2c1CCN(CC1CCC(N)CC1)CC2 (centres undefined) | -2.84%
